# Legend:
# [1] = biological target: RAC-beta serine/threonine-protein kinase (Homo sapiens) (UniProt P31751); assay: Inhibition of PKBbeta assessed as residual activity at 0.1 uM by Cherenkov counting relative to control in presence of 50 uM ATP
# Procedure, shortened: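 Single-concentration screen at 0.1 μM in a 76-kinase panel. ATP for each kinase was set near its Km for ATP. Residual activity is given as a percentage of control assays without compound, mean of n = 3 ± SD.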
# [2] = biological target: T1, Dual specificity tyrosine-phosphorylation-regulated kinase 2 (Homo sapiens) (UniProt Q92630); assay: Inhibition of DYRK2 assessed as residual activity at 0.1 uM by Cherenkov counting relative to control in presence of 50 uM ATP
# T1 sequence (whole entry): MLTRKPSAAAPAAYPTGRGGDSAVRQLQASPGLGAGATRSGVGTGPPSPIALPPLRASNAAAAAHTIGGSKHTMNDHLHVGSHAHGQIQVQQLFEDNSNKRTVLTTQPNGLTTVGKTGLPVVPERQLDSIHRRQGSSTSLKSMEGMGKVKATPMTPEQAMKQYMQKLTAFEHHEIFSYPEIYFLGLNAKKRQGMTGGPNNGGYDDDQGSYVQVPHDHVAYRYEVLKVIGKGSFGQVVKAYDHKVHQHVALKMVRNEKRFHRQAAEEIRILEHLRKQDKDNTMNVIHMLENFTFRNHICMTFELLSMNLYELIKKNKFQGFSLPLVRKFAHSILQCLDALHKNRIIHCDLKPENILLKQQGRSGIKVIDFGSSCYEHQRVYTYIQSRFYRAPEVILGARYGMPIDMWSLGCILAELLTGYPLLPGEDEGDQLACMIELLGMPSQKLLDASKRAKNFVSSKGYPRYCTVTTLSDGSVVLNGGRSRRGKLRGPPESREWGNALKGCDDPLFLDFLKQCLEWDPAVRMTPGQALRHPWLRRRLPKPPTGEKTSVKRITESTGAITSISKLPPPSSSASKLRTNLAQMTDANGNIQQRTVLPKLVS
# Procedure, shortened: (§1)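 Single-concentration screen at 0.1 µM across a panel of 76 protein kinases. Each kinase was run at an ATP concentration approximating its ATP Km. Results are % mean residual activity versus control assays without compound (n = 3 ± SD).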
# [3] = biological target: Cyclin-dependent kinase 2/cyclin A (Homo sapiens) (UniProt P24941+P20248+P78396); assay: Inhibition of CDK2/cyclin A assessed as residual activity at 0.1 uM by Cherenkov counting relative to control in presence of 20 uM ATP; format: protein-complex assay; procedure, shortened: as §1
# [4] = biological target: T2, Dual specificity tyrosine-phosphorylation-regulated kinase 3 (Homo sapiens) (UniProt O43781); assay: Inhibition of DYRK3 assessed as residual activity at 0.1 uM by Cherenkov counting relative to control in presence of 5 uM ATP; procedure, shortened: as §1
# T2 sequence (whole entry): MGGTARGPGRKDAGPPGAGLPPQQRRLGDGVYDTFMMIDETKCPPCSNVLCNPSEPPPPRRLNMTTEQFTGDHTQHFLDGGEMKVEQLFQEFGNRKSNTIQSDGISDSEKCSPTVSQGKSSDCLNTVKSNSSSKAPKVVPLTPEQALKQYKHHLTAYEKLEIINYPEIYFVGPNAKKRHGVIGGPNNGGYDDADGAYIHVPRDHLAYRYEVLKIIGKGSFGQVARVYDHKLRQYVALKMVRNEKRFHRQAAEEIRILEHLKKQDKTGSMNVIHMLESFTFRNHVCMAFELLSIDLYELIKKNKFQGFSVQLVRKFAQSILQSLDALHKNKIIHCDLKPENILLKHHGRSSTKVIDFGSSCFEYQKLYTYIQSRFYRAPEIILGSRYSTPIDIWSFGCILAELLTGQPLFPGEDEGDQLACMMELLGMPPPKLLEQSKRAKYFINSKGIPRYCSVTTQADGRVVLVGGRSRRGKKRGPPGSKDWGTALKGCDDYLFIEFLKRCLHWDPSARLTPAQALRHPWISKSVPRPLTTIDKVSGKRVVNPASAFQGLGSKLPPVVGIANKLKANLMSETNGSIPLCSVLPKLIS
# [5] = biological target: T3, MAP kinase-activated protein kinase 5 (Homo sapiens) (UniProt Q8IW41); assay: Inhibition of PRAK assessed as residual activity at 10 uM by Cherenkov counting relative to control in presence of 20 uM ATP
# T3 sequence (whole entry): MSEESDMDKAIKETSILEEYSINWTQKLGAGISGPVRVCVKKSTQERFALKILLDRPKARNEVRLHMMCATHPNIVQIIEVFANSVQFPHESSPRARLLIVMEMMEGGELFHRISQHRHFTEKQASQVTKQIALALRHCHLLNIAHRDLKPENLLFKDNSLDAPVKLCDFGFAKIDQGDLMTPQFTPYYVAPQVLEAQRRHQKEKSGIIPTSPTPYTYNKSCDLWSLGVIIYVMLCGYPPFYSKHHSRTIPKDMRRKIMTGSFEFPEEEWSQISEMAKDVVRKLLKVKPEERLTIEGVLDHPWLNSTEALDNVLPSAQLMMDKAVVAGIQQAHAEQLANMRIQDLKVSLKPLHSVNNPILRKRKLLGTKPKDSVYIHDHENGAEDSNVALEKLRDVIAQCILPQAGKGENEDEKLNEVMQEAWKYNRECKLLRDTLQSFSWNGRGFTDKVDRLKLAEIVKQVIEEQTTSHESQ
# Procedure, shortened: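 Single-concentration profiling at 10 μM in a 78-kinase panel. Kinase activity is expressed as a percentage of control assays run without compound.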
# Chain of RAC-beta serine/threonine-protein kinase (Homo sapiens) (P31751 whole entry): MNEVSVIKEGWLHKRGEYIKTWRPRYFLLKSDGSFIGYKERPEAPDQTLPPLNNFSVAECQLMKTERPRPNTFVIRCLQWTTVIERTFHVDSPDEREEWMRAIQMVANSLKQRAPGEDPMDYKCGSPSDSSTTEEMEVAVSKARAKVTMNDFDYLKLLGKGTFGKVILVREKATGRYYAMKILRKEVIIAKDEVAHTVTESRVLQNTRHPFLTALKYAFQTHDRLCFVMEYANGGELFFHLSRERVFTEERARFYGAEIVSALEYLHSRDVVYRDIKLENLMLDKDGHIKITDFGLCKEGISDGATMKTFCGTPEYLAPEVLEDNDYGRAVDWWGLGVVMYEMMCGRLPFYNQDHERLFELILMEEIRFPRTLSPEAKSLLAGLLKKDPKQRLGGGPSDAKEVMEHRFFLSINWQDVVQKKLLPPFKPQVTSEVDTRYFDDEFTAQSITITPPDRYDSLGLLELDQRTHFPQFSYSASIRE
Activity [1] [%],Activity [2] [%],Activity [3] [%],Activity [4] [%],Activity [5] [%],Structure (SMILES)
98,82,112,104,,COc1ccc(/C=C/C(=O)Nc2cc(-c3[nH]c(SC)nc3-c3ccc(F)cc3)ccn2)c(OC)c1
100,101,115,90,,COc1ccc(/C=C/C(=O)Nc2cc(-c3[nH]c([S+](C)[O-])nc3-c3ccc(F)cc3)ccn2)c(OC)c1 (stereo not given)
,,,,88,CC(C)c1onc(-c2ccc(F)cc2)c1-c1ccncc1
,,,,98,CC(C)c1noc(-c2ccc(F)cc2)c1-c1ccncc1
